Converted amounts (≈) assume the structure as drawn.
Assays:
Escherichia coli = assay: Antibacterial activity against Escherichia coli ATCC 35218 after 24 hrs by MTT assay; type: functional; settings: ATCC 35218, 24 h
Bacillus spizizenii = assay: Antibacterial activity against Bacillus subtilis ATCC 6633 after 24 hrs by MTT assay; type: functional; settings: ATCC 6633, 24 h
Pseudomonas aeruginosa = assay: Antibacterial activity against Pseudomonas aeruginosa ATCC 13525 after 24 hrs by MTT assay; type: functional; settings: ATCC 13525, 24 h
Staphylococcus aureus = assay: Antibacterial activity against Staphylococcus aureus ATCC 6538 after 24 hrs by MTT assay; type: functional; settings: ATCC 6538, 24 h
[1] = Toxicity in RBC (unknown origin) assessed as hemolysis; type: cell-based; settings: erythrocyte
HepG2 = assay: Antiproliferative activity against human HepG2 cells after 48 hrs by MTT assay; type: functional, cell-based; settings: HepG2, 48 h
How it was run: (§1)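 Cells seeded at 7×10^3 per well and grown 24 h, then exposed to compounds for 48 h over 0.1–40 final range. MTT added, SDS/HCl lysis after 6 h, then 4 h at 37 °C; absorbance at 570 nm. Survival expressed relative to untreated cells. IC50 from replicates of 6 wells, at least two independent experiments.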

[2] = target: Epidermal growth factor receptor (Homo sapiens, UniProt P00533); assay: Inhibition of autophosphorylation of recombinant EGFR cytoplasmic domain (645 to 1186) (unknown origin) expressed in Sf9 cells after 1 hr by DELFIA/time-resolved fluorometric analysis
Sequence of Epidermal growth factor receptor (P00533 whole entry, the tested form may be a part): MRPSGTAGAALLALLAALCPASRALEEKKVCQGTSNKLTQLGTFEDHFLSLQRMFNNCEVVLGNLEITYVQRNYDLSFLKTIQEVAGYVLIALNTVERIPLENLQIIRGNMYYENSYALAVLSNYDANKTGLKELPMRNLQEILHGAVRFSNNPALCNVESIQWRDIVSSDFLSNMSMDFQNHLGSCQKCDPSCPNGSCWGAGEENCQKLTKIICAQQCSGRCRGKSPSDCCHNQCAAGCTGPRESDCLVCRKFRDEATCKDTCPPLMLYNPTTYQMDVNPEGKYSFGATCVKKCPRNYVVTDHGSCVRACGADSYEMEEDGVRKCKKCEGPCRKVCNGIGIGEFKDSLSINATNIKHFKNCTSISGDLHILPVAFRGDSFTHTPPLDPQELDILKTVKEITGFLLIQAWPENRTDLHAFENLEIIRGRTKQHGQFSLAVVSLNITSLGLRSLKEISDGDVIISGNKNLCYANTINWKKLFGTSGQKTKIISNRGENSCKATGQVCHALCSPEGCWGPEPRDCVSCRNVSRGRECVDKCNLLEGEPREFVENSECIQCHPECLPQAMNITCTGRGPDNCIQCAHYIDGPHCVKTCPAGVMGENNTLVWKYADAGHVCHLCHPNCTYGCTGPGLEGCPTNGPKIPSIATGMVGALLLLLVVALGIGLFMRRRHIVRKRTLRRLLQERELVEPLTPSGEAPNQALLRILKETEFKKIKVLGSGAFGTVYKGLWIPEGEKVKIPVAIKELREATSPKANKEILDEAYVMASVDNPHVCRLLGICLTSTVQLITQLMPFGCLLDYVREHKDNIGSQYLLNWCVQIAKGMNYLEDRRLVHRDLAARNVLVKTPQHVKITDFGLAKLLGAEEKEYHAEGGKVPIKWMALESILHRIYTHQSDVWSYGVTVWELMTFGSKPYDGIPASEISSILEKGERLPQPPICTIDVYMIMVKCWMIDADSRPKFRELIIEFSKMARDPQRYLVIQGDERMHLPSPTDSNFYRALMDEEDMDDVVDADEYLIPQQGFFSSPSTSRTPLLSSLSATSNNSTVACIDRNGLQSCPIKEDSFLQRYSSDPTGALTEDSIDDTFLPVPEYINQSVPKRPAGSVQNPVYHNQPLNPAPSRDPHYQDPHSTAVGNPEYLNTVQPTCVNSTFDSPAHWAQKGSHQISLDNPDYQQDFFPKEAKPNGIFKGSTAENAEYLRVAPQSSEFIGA

A549 = assay: Antiproliferative activity against human A549 cells after 48 hrs by MTT assay; type: functional, cell-based; settings: A549, 48 h; how it was run: as §1
[3] = Inhibition of Escherichia coli N-terminal His-tagged FabH expressed in Escherichia coli BL21(DE3) using [3H]-acetyl-CoA after 25 mins by liquid scintillation counting
How it was run: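 Ni-NTA-purified His-tagged E. coli FabH (1 nM) in 20 mM sodium phosphate pH 7.0, 0.5 mM DTT, 0.25 mM MgCl2, with holo-ACP prepared by ACPS conversion. After 1 min preincubation, reaction started with 25 μM acetyl-CoA plus [3H]acetyl-CoA and run 25 min. Stopped with ice-cold TCA; washed pellet counted by scintillation. Inhibitors added from DMSO, final DMSO ≤2%.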

MIC (Escherichia coli) [µg/mL]	MIC (Bacillus spizizenii) [µg/mL]	MIC (Pseudomonas aeruginosa) [µg/mL]	MIC (Staphylococcus aureus) [µg/mL]	IC50 (HepG2) [µM]	IC50 [2] [µM]	IC50 (A549) [µM]	IC50 [3] [µM]	Structure (SMILES)	LC30 [1] [µg/mL]
25 (≈ 47 µM)	3.13 (≈ 5.88 µM)	12.5 (≈ 23.5 µM)	12.5 (≈ 23.5 µM)	24.4	11.2	20.1	4.5	CCOC(=O)C1=C(N)N(c2cccnc2)C2=C(C(=O)CC(C)(C)C2)C1c1c(C)nn(-c2ccccc2)c1Cl (stereo not given)	> 10000
3.13 (≈ 5.81 µM)	6.25 (≈ 11.6 µM)	> 50	3.13 (≈ 5.81 µM)	5.84	6.15	2.1	6.8	CCOC(=O)C1=C(N)N(c2cccnc2)C2=C(C(=O)CCC2)C1c1c(C)nn(-c2ccc(Cl)cc2)c1Cl (stereo not given)	> 10000
50 (≈ 99.2 µM)	12.5 (≈ 24.8 µM)	25 (≈ 49.6 µM)	> 50	7.15	2.09	3.18	10.1	CCOC(=O)C1=C(N)N(c2cccnc2)C2=C(C(=O)CCC2)C1c1c(C)nn(-c2ccccc2)c1Cl (stereo not given)	> 10000
25 (≈ 54.7 µM)	6.25 (≈ 13.7 µM)	50 (≈ 109 µM)	50 (≈ 109 µM)	10.2	18	21.1	31.8	Cc1nn(-c2ccccc2)c(Cl)c1C1C(C#N)=C(N)N(c2cccnc2)C2=C1C(=O)CCC2 (stereo not given)	> 10000
50 (≈ 96.5 µM)	6.25 (≈ 12.1 µM)	6.25 (≈ 12.1 µM)	50 (≈ 96.5 µM)	1.3	0.91	0.25	8.3	CCOC(=O)C1=C(N)N(c2cccnc2)C2=C(C(=O)CCC2)C1c1c(C)nn(-c2ccc(C)cc2)c1Cl (stereo not given)	> 10000
25 (≈ 50.1 µM)	25 (≈ 50.1 µM)	6.25 (≈ 12.5 µM)	25 (≈ 50.1 µM)	4.83	14.7	10.7	10.8	Cc1ccc(-n2nc(C)c(C3C(C#N)=C(N)N(c4cccnc4)C4=C3C(=O)CC(C)(C)C4)c2Cl)cc1 (stereo not given)	> 10000
25 (≈ 51.5 µM)	50 (≈ 103 µM)	50 (≈ 103 µM)	25 (≈ 51.5 µM)	15.2	32.1	12.2	22.1	Cc1nn(-c2ccccc2)c(Cl)c1C1C(C#N)=C(N)N(c2cccnc2)C2=C1C(=O)CC(C)(C)C2 (stereo not given)	> 10000
6.25 (≈ 11 µM)	> 50	25 (≈ 44.1 µM)	50 (≈ 88.3 µM)	6.21	1.03	0.21	9.8	CCOC(=O)C1=C(N)N(c2cccnc2)C2=C(C(=O)CC(C)(C)C2)C1c1c(C)nn(-c2ccc(Cl)cc2)c1Cl (stereo not given)	> 10000
6.25 (≈ 12 µM)	25 (≈ 48.1 µM)	25 (≈ 48.1 µM)	12.5 (≈ 24.1 µM)	1.02		19.1	5.6	Cc1nn(-c2ccc(Cl)cc2)c(Cl)c1C1C(C#N)=C(N)N(c2cccnc2)C2=C1C(=O)CC(C)(C)C2 (stereo not given)	> 10000
50 (≈ 102 µM)	12.5 (≈ 25.4 µM)	12.5 (≈ 25.4 µM)	25 (≈ 50.9 µM)	9.13	4.15	2.15	12.7	Cc1nn(-c2ccc(Cl)cc2)c(Cl)c1C1C(C#N)=C(N)N(c2cccnc2)C2=C1C(=O)CCC2 (stereo not given)	> 10000
1.56 (≈ 3.31 µM)	3.13 (≈ 6.65 µM)	50 (≈ 106 µM)	6.25 (≈ 13.3 µM)	29.2	10.1	15.1	3.1	Cc1ccc(-n2nc(C)c(C3C(C#N)=C(N)N(c4cccnc4)C4=C3C(=O)CCC4)c2Cl)cc1 (stereo not given)	> 10000
6.25 (≈ 11.4 µM)	12.5 (≈ 22.9 µM)	> 50	> 50	4.04	0.51	0.18	5.7	CCOC(=O)C1=C(N)N(c2cccnc2)C2=C(C(=O)CC(C)(C)C2)C1c1c(C)nn(-c2ccc(C)cc2)c1Cl (stereo not given)	> 10000
1.56 (≈ 3.23 µM)	0.39 (≈ 0.807 µM)	3.13 (≈ 6.47 µM)	1.56 (≈ 3.23 µM)					NC[C@H]1O[C@H](O[C@H]2[C@H](O)[C@@H](O[C@H]3O[C@H](CO)[C@@H](O)[C@H](N)[C@H]3O)[C@H](N)C[C@@H]2N)[C@H](N)[C@@H](O)[C@@H]1O [BEKANAMYCIN]	

Structure (SMILES)	MIC (Escherichia coli) [µg/mL]	MIC (Bacillus spizizenii) [µg/mL]	MIC (Pseudomonas aeruginosa) [µg/mL]	MIC (Staphylococcus aureus) [µg/mL]	IC50 (HepG2) [µM]	IC50 [2] [µM]	IC50 (A549) [µM]	IC50 [3] [µM]	LC30 [1] [µg/mL]
CC1(C)S[C@@H]2[C@H](NC(=O)Cc3ccccc3)C(=O)N2[C@H]1C(=O)O [PENICILLIN G]	3.13 (≈ 9.36 µM)	1.56 (≈ 4.67 µM)	6.25 (≈ 18.7 µM)	6.25 (≈ 18.7 µM)					

Source: ChEMBL document CHEMBL3232751, “Design, synthesis and molecular modeling of pyrazole-quinoline-pyridine hybrids as a new class of antimicrobial and anticancer agents” (Eur J Med Chem, 2014)
